Measured values taken from ChEMBL document CHEMBL3407460, “Synthesis of novel thiazole-based 8,9-dihydro-7H-pyrimido[4,5-b][1,4]diazepines as potential antitumor and antifungal agents” (2015).
≈ marks a conversion by molar mass, not a printed value.

What was measured:
Assay type in all cases: functional
Candida albicans [1] = assay: Antifungal activity against Candida albicans ATCC 10231 assessed as growth inhibition at 125 ug/ml after 48 hrs by broth microdilution method; conditions: ATCC 10231, 48 h
Outline: (§1)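 CLSI M27-A3 broth microdilution in RPMI-1640. Compound stocks were made in DMSO (final at most 1%) and tested at final levels of 250 to 0.98. Inoculum was 1–5 × 10^3 CFU/mL, incubated 48 h at 30 °C in a moist, dark chamber. Growth and sterility control wells were included.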

Candida albicans [2] = assay: Antifungal activity against Candida albicans ATCC 10231 assessed as growth inhibition at 250 ug/ml after 48 hrs by broth microdilution method; conditions: ATCC 10231, 48 h; outline: as §1
Candida albicans [3] = assay: Antifungal activity against Candida albicans ATCC 10231 assessed as growth inhibition at 7.81 ug/ml after 48 hrs by broth microdilution method; conditions: ATCC 10231, 48 h; outline: as §1
Candida albicans [4] = assay: Antifungal activity against Candida albicans ATCC 10231 assessed as growth inhibition at 3.9 ug/ml after 48 hrs by broth microdilution method; conditions: ATCC 10231, 48 h; outline: as §1
Cryptococcus neoformans [5] = assay: Antifungal activity against Cryptococcus neoformans ATCC 32264 assessed as growth inhibition at 250 ug/ml after 48 hrs by broth microdilution method; conditions: ATCC 32264, 48 h; outline: as §1
Cryptococcus neoformans [6] = assay: Antifungal activity against Cryptococcus neoformans ATCC 32264 assessed as growth inhibition at 7.81 ug/ml after 48 hrs by broth microdilution method; conditions: ATCC 32264, 48 h; outline: as §1
Cryptococcus neoformans [7] = assay: Antifungal activity against Cryptococcus neoformans ATCC 32264 assessed as growth inhibition at 31.25 ug/ml after 48 hrs by broth microdilution method; conditions: ATCC 32264, 48 h; outline: as §1
Candida albicans [8] = assay: Antifungal activity against Candida albicans ATCC 10231 assessed as growth inhibition at 15.62 ug/ml after 48 hrs by broth microdilution method; conditions: ATCC 10231, 48 h; outline: as §1
Candida albicans [9] = assay: Antifungal activity against Candida albicans ATCC 10231 assessed as growth inhibition at 62.5 ug/ml after 48 hrs by broth microdilution method; conditions: ATCC 10231, 48 h; outline: as §1
Cryptococcus neoformans [10] = assay: Antifungal activity against Cryptococcus neoformans ATCC 32264 assessed as growth inhibition at 62.5 ug/ml after 48 hrs by broth microdilution method; conditions: ATCC 32264, 48 h; outline: as §1
Cryptococcus neoformans [11] = assay: Antifungal activity against Cryptococcus neoformans ATCC 32264 assessed as growth inhibition at 3.9 ug/ml after 48 hrs by broth microdilution method; conditions: ATCC 32264, 48 h; outline: as §1
Cryptococcus neoformans [12] = assay: Antifungal activity against Cryptococcus neoformans ATCC 32264 assessed as growth inhibition at 125 ug/ml after 48 hrs by broth microdilution method; conditions: ATCC 32264, 48 h; outline: as §1
Cryptococcus neoformans [13] = assay: Antifungal activity against Cryptococcus neoformans ATCC 32264 assessed as growth inhibition at 15.62 ug/ml after 48 hrs by broth microdilution method; conditions: ATCC 32264, 48 h; outline: as §1
Candida albicans [14] = assay: Antifungal activity against Candida albicans ATCC 10231 assessed as growth inhibition at 31.25 ug/ml after 48 hrs by broth microdilution method; conditions: ATCC 10231, 48 h; outline: as §1
Cryptococcus neoformans [15] = assay: Antifungal activity against Cryptococcus neoformans ATCC 32264 after 48 hrs by broth microdilution method; conditions: ATCC 32264, 48 h, read-out: MIC100
Cryptococcus neoformans [16] = assay: Antifungal activity against Cryptococcus neoformans IM 961951 clinical isolate after 48 hrs by broth microdilution method; conditions: IM 961951, 48 h, read-out: MIC100
Outline: (§2)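 Clinical isolates from the Malbrán Institute were grown on Sabouraud-chloramphenicol agar for 48 h at 30 °C, kept on Sabouraud-dextrose agar and subcultured every 15 days. M27-A3 RPMI-1640 microdilution used 1–5 × 10^3 CFU/mL, 48 h at 30 °C, OD405 read, triplicate. Endpoints MIC100, MIC80 and MIC50 were taken from % inhibition dose-response curves.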

Cryptococcus neoformans [17] = assay: Antifungal activity against Cryptococcus neoformans IM 983036 clinical isolate after 48 hrs by broth microdilution method; conditions: IM 983036, 48 h, read-out: MIC100; outline: as §2
Cryptococcus neoformans [18] = assay: Antifungal activity against Cryptococcus neoformans IM 983040 clinical isolate after 48 hrs by broth microdilution method; conditions: IM 983040, 48 h, read-out: MIC100; outline: as §2
Cryptococcus neoformans [19] = assay: Antifungal activity against Cryptococcus neoformans IM 042074 clinical isolate after 48 hrs by broth microdilution method; conditions: IM 042074, 48 h, read-out: MIC100; outline: as §2
Cryptococcus neoformans [20] = assay: Antifungal activity against Cryptococcus neoformans IM 031631 clinical isolate after 48 hrs by broth microdilution method; conditions: IM 031631, 48 h, read-out: MIC100; outline: as §2
Cryptococcus neoformans [21] = assay: Antifungal activity against Cryptococcus neoformans IM 972724 clinical isolate after 48 hrs by broth microdilution method; conditions: IM 972724, 48 h, read-out: MIC100; outline: as §2
Cryptococcus neoformans [22] = assay: Antifungal activity against Cryptococcus neoformans IM 972751 clinical isolate after 48 hrs by broth microdilution method; conditions: IM 972751, 48 h, read-out: MIC100; outline: as §2

## Cc1ccc(C2=Nc3c(N)nc(N)nc3NC(c3sc(Cl)nc3Cl)C2)cc1 (stereo not given)
Candida albicans [1]
  inhibition at 125 µg/mL: 21.3%
Candida albicans [2]
  inhibition at 250 µg/mL: 55.5%
Candida albicans [3]
  inhibition at 7.81 µg/mL: 0%
Candida albicans [4]
  inhibition at 3.9 µg/mL: 0%
Cryptococcus neoformans [5]
  inhibition at 250 µg/mL: 59.1%
Cryptococcus neoformans [6]
  inhibition at 7.81 µg/mL: 0.93%
Cryptococcus neoformans [7]
  inhibition at 31.25 µg/mL: 6.47%
Candida albicans [8]
  inhibition at 15.62 µg/mL: 1.41%
Candida albicans [9]
  inhibition at 62.5 µg/mL: 13.5%
Cryptococcus neoformans [10]
  inhibition at 62.5 µg/mL: 9.2%
Cryptococcus neoformans [11]
  inhibition at 3.9 µg/mL: 0%
Cryptococcus neoformans [12]
  inhibition at 125 µg/mL: 18.3%
Cryptococcus neoformans [13]
  inhibition at 15.62 µg/mL: 4.57%
Candida albicans [14]
  inhibition at 31.25 µg/mL: 8.7%

## COc1ccc(C2=Nc3c(N)nc(N)nc3NC(c3sc(Cl)nc3Cl)C2)cc1 (stereo not given)
Candida albicans [1]
  inhibition at 125 µg/mL: 54.6%
Candida albicans [2]
  inhibition at 250 µg/mL: 62.6%
Candida albicans [3]
  inhibition at 7.81 µg/mL: 12.4%
Candida albicans [4]
  inhibition at 3.9 µg/mL: 10.4%
Cryptococcus neoformans [5]
  inhibition at 250 µg/mL: 77.1%
Cryptococcus neoformans [6]
  inhibition at 7.81 µg/mL: 6.04%
Cryptococcus neoformans [7]
  inhibition at 31.25 µg/mL: 13.2%
Candida albicans [8]
  inhibition at 15.62 µg/mL: 15.7%
Candida albicans [9]
  inhibition at 62.5 µg/mL: 23.2%
Cryptococcus neoformans [10]
  inhibition at 62.5 µg/mL: 23.1%
Cryptococcus neoformans [11]
  inhibition at 3.9 µg/mL: 0%
Cryptococcus neoformans [12]
  inhibition at 125 µg/mL: 46.9%
Cryptococcus neoformans [13]
  inhibition at 15.62 µg/mL: 7.79%
Candida albicans [14]
  inhibition at 31.25 µg/mL: 21.2%

## COc1cc(C2=Nc3c(N)nc(N)nc3NC(c3sc(Cl)nc3Cl)C2)cc(OC)c1OC (stereo not given)
Candida albicans [1]
  inhibition at 125 µg/mL: 10.5%
Candida albicans [2]
  inhibition at 250 µg/mL: 15%
Candida albicans [3]
  inhibition at 7.81 µg/mL: 0%
Candida albicans [4]
  inhibition at 3.9 µg/mL: 0%
Cryptococcus neoformans [5]
  inhibition at 250 µg/mL: 77.5%
Cryptococcus neoformans [6]
  inhibition at 7.81 µg/mL: 2.99%
Cryptococcus neoformans [7]
  inhibition at 31.25 µg/mL: 7.09%
Candida albicans [8]
  inhibition at 15.62 µg/mL: 0%
Candida albicans [9]
  inhibition at 62.5 µg/mL: 7.26%
Cryptococcus neoformans [10]
  inhibition at 62.5 µg/mL: 9.28%
Cryptococcus neoformans [11]
  inhibition at 3.9 µg/mL: 1.65%
Cryptococcus neoformans [12]
  inhibition at 125 µg/mL: 27.2%
Cryptococcus neoformans [13]
  inhibition at 15.62 µg/mL: 5.52%
Candida albicans [14]
  inhibition at 31.25 µg/mL: 9.84%

## C[C@@H]1[C@H](O)[C@@H](C)/C=C/C=C/C=C/C=C/C=C/C=C/C=C/[C@H](O[C@@H]2O[C@H](C)[C@@H](O)[C@H](N)[C@@H]2O)C[C@@H]2O[C@](O)(C[C@@H](O)C[C@@H](O)[C@H](O)CC[C@@H](O)C[C@@H](O)CC(=O)O[C@H]1C)C[C@H](O)[C@H]2C(=O)O [AMPHOTERICIN B]
Cryptococcus neoformans [15]
  MIC: 0.12 µg/mL (≈ 0.13 µM)
Cryptococcus neoformans [16]
  MIC: 1 µg/mL (≈ 1.08 µM)
Cryptococcus neoformans [17]
  MIC: 0.25 µg/mL (≈ 0.271 µM)
Cryptococcus neoformans [18]
  MIC: 0.25 µg/mL (≈ 0.271 µM)
Cryptococcus neoformans [19]
  MIC: 0.12 µg/mL (≈ 0.13 µM)
Cryptococcus neoformans [20]
  MIC: 0.12 µg/mL (≈ 0.13 µM)
Cryptococcus neoformans [21]
  MIC: 0.25 µg/mL (≈ 0.271 µM)
Cryptococcus neoformans [22]
  MIC: 1 µg/mL (≈ 1.08 µM)
